# Test results reported in ChEMBL document CHEMBL2440035, “Azetidines and spiro azetidines as novel P2 units in hepatitis C virus NS3 protease inhibitors” (Bioorg Med Chem Lett, 2013).
# Legend:
# CCRF-CEM = assay: Cytotoxicity against human CEM cells; format: cell-based
# Method in brief: (§1)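 Cytotoxicity was profiled in three cell types: primary human peripheral blood mononuclear (PBM) cells, CEM (a human T-cell-derived line) and Vero (African green monkey kidney epithelial cells).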
# Hepatitis C virus [1] = assay: Antiviral activity against Hepatitis C virus infected in human HuH7 cells assessed as viral RNA replication; format: functional, organism-based, Hepacivirus hominis; details: Huh-7
# Method in brief: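 Subgenomic HCV replicon in Huh7 cells; inhibition of HCV RNA replication measured by extraction and amplification of HCV RNA. Each concentration run in triplicate and reported as mean; EC50 derived.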
# Huh-7 = assay: Cytotoxicity against human HuH7 cells; format: cell-based
# Method in brief: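 Huh7 cytotoxicity measured together with the replicon antiviral assay, by extraction and amplification of ribosomal RNA. Each concentration run in triplicate and reported as mean.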
# Vero = assay: Cytotoxicity against african green monkey Vero cells; format: cell-based; details: chlorocebus sabaeus; method in brief: as §1
# PBMC = assay: Cytotoxicity against human PBMC; format: cell-based; method in brief: as §1
# Hepatitis C virus [2] = assay: Inhibition of Hepatitis C virus genotype 1b wild type NS3/4A protease; set-up: species or system Hepatitis C virus subtype 1b
# Method in brief: (§2)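 Panel of genotype 1b NS3 protease enzymes (wild type and mutants). IC50 and IC90 are averages ± standard error from 2 independent assays. Fold change versus wild type given in parentheses.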
# Cathepsin S = Cathepsin S (Homo sapiens, UniProt P25774); assay: Inhibition of human cathepsin S
# Hepatitis C virus [3] = assay: Inhibition of Hepatitis C virus genotype 1b NS3/4A protease V170A mutant; set-up: species or system Hepatitis C virus subtype 1b; method in brief: as §2
# Hepatitis C virus [4] = assay: Inhibition of Hepatitis C virus genotype 1b NS3/4A protease R155K mutant; set-up: species or system Hepatitis C virus subtype 1b; method in brief: as §2
# Hepatitis C virus [5] = assay: Inhibition of Hepatitis C virus genotype 1b NS3/4A protease D168V mutant; set-up: species or system Hepatitis C virus subtype 1b; method in brief: as §2
# Hepatitis C virus [6] = assay: Inhibition of Hepatitis C virus genotype 1b NS3/4A protease A156S mutant; set-up: species or system Hepatitis C virus subtype 1b; method in brief: as §2
# Hepatitis C virus [7] = assay: Inhibition of Hepatitis C virus genotype 1b NS3/4A protease D168A mutant; set-up: species or system Hepatitis C virus subtype 1b; method in brief: as §2
# Hepatitis C virus [8] = assay: Inhibition of Hepatitis C virus genotype 1b NS3/4A protease A156T mutant; set-up: species or system Hepatitis C virus subtype 1b; method in brief: as §2
# Plasminogen = Plasminogen (Homo sapiens, UniProt P00747); assay: Inhibition of human plasmin
# Chain of Plasminogen (P00747 97-580 limits assumed): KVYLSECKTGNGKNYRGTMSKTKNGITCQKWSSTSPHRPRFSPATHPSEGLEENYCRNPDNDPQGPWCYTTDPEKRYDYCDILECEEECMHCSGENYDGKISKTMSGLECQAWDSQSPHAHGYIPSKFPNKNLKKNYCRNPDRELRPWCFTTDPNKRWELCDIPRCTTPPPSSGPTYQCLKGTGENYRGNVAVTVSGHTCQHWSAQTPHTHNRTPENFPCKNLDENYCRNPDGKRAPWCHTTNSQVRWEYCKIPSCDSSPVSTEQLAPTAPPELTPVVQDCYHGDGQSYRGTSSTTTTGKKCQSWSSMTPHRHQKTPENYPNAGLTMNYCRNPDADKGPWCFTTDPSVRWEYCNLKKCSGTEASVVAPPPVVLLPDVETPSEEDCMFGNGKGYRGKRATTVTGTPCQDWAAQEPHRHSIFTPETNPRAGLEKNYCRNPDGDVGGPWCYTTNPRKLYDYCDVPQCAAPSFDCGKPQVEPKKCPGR
# Chain of Plasminogen (P00747 581-810 limits assumed): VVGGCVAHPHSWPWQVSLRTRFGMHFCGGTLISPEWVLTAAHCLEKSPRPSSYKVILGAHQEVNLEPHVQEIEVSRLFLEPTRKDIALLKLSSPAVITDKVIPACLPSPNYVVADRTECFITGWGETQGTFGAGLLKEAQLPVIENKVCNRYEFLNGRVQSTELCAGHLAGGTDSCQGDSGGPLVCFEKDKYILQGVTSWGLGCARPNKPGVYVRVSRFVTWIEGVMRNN
# Hepatitis C virus [9] = assay: Inhibition of Hepatitis C virus genotype 1b NS3/4A protease V36M mutant; set-up: species or system Hepatitis C virus subtype 1b; method in brief: as §2
# Prothrombin = Prothrombin (Homo sapiens, UniProt P00734); assay: Inhibition of human thrombin
# [10] = target: T1, Neutrophil elastase (Homo sapiens) (UniProt P08246); assay: (§3) Inhibition of human neutrophil elastase
# T1 sequence (whole entry): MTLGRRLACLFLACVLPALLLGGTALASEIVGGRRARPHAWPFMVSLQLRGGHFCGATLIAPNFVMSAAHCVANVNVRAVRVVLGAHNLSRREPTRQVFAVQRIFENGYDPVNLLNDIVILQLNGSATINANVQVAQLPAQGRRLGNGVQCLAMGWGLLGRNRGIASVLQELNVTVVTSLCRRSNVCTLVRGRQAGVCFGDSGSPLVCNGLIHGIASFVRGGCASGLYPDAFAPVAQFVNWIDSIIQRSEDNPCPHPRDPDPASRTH
# Neutrophil elastase = target: T2, Neutrophil elastase (Homo sapiens, UniProt P08246); assay: as §3
# T2 sequence (P08246 whole entry): T1 sequence (whole entry)
# Hepatitis C virus [11] = assay: Ratio of EC90 for Hepatitis C virus genotype 1b NS3/4A protease D168V mutant to EC90 Hepatitis C virus genotype 1b wild type NS3/4A protease; set-up: species or system Hepatitis C virus subtype 1b
# Method in brief: (§4)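 Genotype 1b NS3 protease enzyme panel: wild type plus resistance mutants A156T, R155K, D168V, V36M, A156S, V170A and D168A. […] Resistance is expressed as the fold increase of each mutant's value over the wild-type value.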
# Hepatitis C virus [12] = assay: Ratio of EC50 for Hepatitis C virus genotype 1b NS3/4A protease R155K mutant to EC50 Hepatitis C virus genotype 1b wild type NS3/4A protease; set-up: species or system Hepatitis C virus subtype 1b; method in brief: as §4
# Hepatitis C virus [13] = assay: Ratio of EC90 for Hepatitis C virus genotype 1b NS3/4A protease V36M mutant to EC90 Hepatitis C virus genotype 1b wild type NS3/4A protease; set-up: species or system Hepatitis C virus subtype 1b; method in brief: as §4
# Hepatitis C virus [14] = assay: Ratio of EC90 for Hepatitis C virus genotype 1b NS3/4A protease V170A mutant to EC90 Hepatitis C virus genotype 1b wild type NS3/4A protease; set-up: species or system Hepatitis C virus subtype 1b; method in brief: as §4
# Hepatitis C virus [15] = assay: Ratio of EC50 for Hepatitis C virus genotype 1b NS3/4A protease D168A mutant to EC50 Hepatitis C virus genotype 1b wild type NS3/4A protease; set-up: species or system Hepatitis C virus subtype 1b; method in brief: as §4
# Hepatitis C virus [16] = assay: Ratio of EC50 for Hepatitis C virus genotype 1b NS3/4A protease V36M mutant to EC50 Hepatitis C virus genotype 1b wild type NS3/4A protease; set-up: species or system Hepatitis C virus subtype 1b; method in brief: as §4
# Hepatitis C virus [17] = assay: Ratio of EC90 for Hepatitis C virus genotype 1b NS3/4A protease R155K mutant to EC90 Hepatitis C virus genotype 1b wild type NS3/4A protease; set-up: species or system Hepatitis C virus subtype 1b; method in brief: as §4
# Hepatitis C virus [18] = assay: Ratio of EC90 for Hepatitis C virus genotype 1b NS3/4A protease D168A mutant to EC90 Hepatitis C virus genotype 1b wild type NS3/4A protease; set-up: species or system Hepatitis C virus subtype 1b; method in brief: as §4
# Hepatitis C virus [19] = assay: Ratio of EC50 for Hepatitis C virus genotype 1b NS3/4A protease A156S mutant to EC50 Hepatitis C virus genotype 1b wild type NS3/4A protease; set-up: species or system Hepatitis C virus subtype 1b; method in brief: as §4
# Hepatitis C virus [20] = assay: Ratio of EC50 for Hepatitis C virus genotype 1b NS3/4A protease D168V mutant to EC50 Hepatitis C virus genotype 1b wild type NS3/4A protease; set-up: species or system Hepatitis C virus subtype 1b; method in brief: as §4
# Hepatitis C virus [21] = assay: Ratio of EC90 for Hepatitis C virus genotype 1b NS3/4A protease A156T mutant to EC90 Hepatitis C virus genotype 1b wild type NS3/4A protease; set-up: species or system Hepatitis C virus subtype 1b; method in brief: as §4
smiles,measurement,setting,value
C=CCNC(=O)C(=O)C(CCC)NC(=O)C1CCN1C(=O)[C@@H](NC(=O)[C@@H](NC(=O)c1cnccn1)C1CCCCC1)C(C)(C)C (some centres undefined),CC50,CCRF-CEM,30 µM
same,EC50,Hepatitis C virus [1],> 10 µM
same,EC90,Hepatitis C virus [1],> 10 µM
same,CC50,Huh-7,> 10 µM
same,CC50,Vero,> 100 µM
same,CC50,PBMC,27 µM
CC(C)(C)[C@H](NC(=O)[C@@H](NC(=O)c1cnccn1)C1CCCCC1)C(=O)N1CC2(Cc3ccccc3C2)C1C(=O)NC(CC1CCC1)C(=O)C(=O)NC1CC1 (some centres undefined),CC50,CCRF-CEM,43 µM
same,EC50,Hepatitis C virus [1],0.7 µM
same,EC90,Hepatitis C virus [1],1 µM
same,CC50,Vero,> 100 µM
same,CC50,PBMC,29 µM
CC(C)(C)NC(=O)N[C@H](C(=O)N1C[C@H]2[C@@H]([C@H]1C(=O)NC(CC1CCC1)C(=O)C(N)=O)C2(C)C)C(C)(C)C (some centres undefined) [BOCEPREVIR],EC90,Hepatitis C virus [2],1 µM
same,IC50,Cathepsin S,> 100 µM
same,IC90,Cathepsin S,> 100 µM
same,EC90,Hepatitis C virus [3],7.7 µM
same,EC90,Hepatitis C virus [4],4.8 µM
same,EC90,Hepatitis C virus [5],0.9 µM
same,EC90,Hepatitis C virus [6],≥ 100 µM
same,CC50,CCRF-CEM,> 100 µM
same,EC50,Hepatitis C virus [1],0.01 µM
same,EC90,Hepatitis C virus [1],0.03 µM
same,EC90,Hepatitis C virus [7],4.7 µM
same,EC90,Hepatitis C virus [8],> 100 µM
same,CC50,Huh-7,> 10 µM
same,IC50,Plasminogen,> 100 µM
same,IC90,Plasminogen,> 100 µM
same,CC50,Vero,> 100 µM
same,CC50,PBMC,> 100 µM
same,EC90,Hepatitis C virus [9],5.6 µM
same,IC50,Prothrombin,< 1 µM
same,IC90,Prothrombin,< 1.4 µM
same,IC90,[10],> 100 µM
same,IC50,Neutrophil elastase,≥ 100 µM
CCCC(NC(=O)C1N(C(=O)[C@@H](NC(=O)[C@@H](NC(=O)c2cnccn2)C2CCCCC2)C(C)(C)C)CC12CCCCC2)C(=O)C(=O)NC1CC1 (some centres undefined),Ratio,Hepatitis C virus [11],0.3
same,EC50,Hepatitis C virus [2],0.78 µM
same,EC90,Hepatitis C virus [2],9.81 µM
same,Ratio EC50,Hepatitis C virus [12],7.1
same,Ratio,Hepatitis C virus [13],7.6
same,Ratio,Hepatitis C virus [14],0.9
same,Ratio EC50,Hepatitis C virus [15],0.9
same,Ratio EC50,Hepatitis C virus [16],8.8
same,Ratio,Hepatitis C virus [17],6.6
same,IC50,Cathepsin S,> 100 µM
same,IC90,Cathepsin S,> 100 µM
same,Ratio,Hepatitis C virus [18],0.8
same,EC50,Hepatitis C virus [3],> 1 µM
same,EC90,Hepatitis C virus [3],8.7 µM
same,EC50,Hepatitis C virus [4],5.5 µM
same,EC90,Hepatitis C virus [4],64 µM
same,EC50,Hepatitis C virus [5],0.4 µM
same,EC90,Hepatitis C virus [5],3.3 µM
same,EC50,Hepatitis C virus [6],43 µM
same,EC90,Hepatitis C virus [6],> 100 µM
same,Ratio EC50,Hepatitis C virus [19],55
same,CC50,CCRF-CEM,16 µM
same,EC50,Hepatitis C virus [1],2.3 µM
same,EC90,Hepatitis C virus [1],6.4 µM
same,EC50,Hepatitis C virus [7],0.72 µM
same,EC90,Hepatitis C virus [7],8.2 µM
same,EC50,Hepatitis C virus [8],> 100 µM
same,EC90,Hepatitis C virus [8],> 100 µM
same,CC50,Huh-7,> 10 µM
same,IC50,Plasminogen,> 100 µM
same,IC90,Plasminogen,> 100 µM
same,CC50,Vero,27 µM
same,CC50,PBMC,32 µM
same,Ratio EC50,Hepatitis C virus [20],0.5
same,EC50,Hepatitis C virus [9],6.9 µM
same,EC90,Hepatitis C virus [9],75 µM
same,Ratio,Hepatitis C virus [21],>10
same,IC50,Prothrombin,< 1 µM
same,IC90,Prothrombin,< 1.7 µM
same,IC90,[10],85 µM
same,IC50,Neutrophil elastase,7.8 µM
